Measurements from ChEMBL document CHEMBL4513216, “Probing the Open Global Health Chemical Diversity Library for Multistage-Active Starting Points for Next-Generation Antimalarials” (ACS Infect Dis, 2020).

Test: Toxicity liver stage against HepG2, at 10uM
Type: cell-based
Parameters: test concentration 10 uM, cell line HepG2-A16-CD81EGFP
Settings: human, HepG2-A16-CD81EGFP cells; read-out: INHIBITION
Summary of the method: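 Uninfected HepG2-A16-CD81EGFP cells, 3 × 10^3 per well, 1536-well, plated on prespotted compound at 10 μM final, parasite-free screening media added to match infected plates; puromycin 10 μM positive, DMSO 0.5% negative; run in parallel with 48 h PbLuc assay at 37 °C, 5% CO2; viability by CellTiter-Glo luminescence, normalized to controls.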

Structure (SMILES) | cytotoxicity at 10 µM [%]
COCCN1C[C@H]2CN(C(=O)NCc3ccccc3)CCN2C1=O | 2.08
COCc1cc(C[C@@H]2CC[C@H](O)[C@@H](CNCC(C)C)O2)no1 | 0.847
CC(C)(C)n1ncc2c1NC(=O)CSC2c1ccsc1 (stereo unspecified) | -2.34
Cc1nn(C)cc1-c1nn2c(C(F)(F)F)nnc2s1 | 2.48
COCCNC(=O)NCCn1nc(C(F)(F)F)n(C)c1=O | -2.06
CC(C)N1CCc2[nH]nc(C(=O)N3CCCC3C)c2C1 (stereo unspecified) | -6.25
Cc1cnc(CNC(=O)C[C@@H]2COC[C@H]3CN(C4CCC4)C[C@@H]23)cn1 | -10.6
O=C1NCCO[C@H]2CN(C(=O)CCc3ccccc3Cl)CC[C@@H]12 | 1.96
O=c1ccc2c(n1Cc1ccncc1)CCN(C1CCOC1)CC2 (stereo unspecified) | -1.31
CNC(=O)[C@@]12CCC3(CCNCC3)[C@@H]1CN(S(C)(=O)=O)C2 | -2.86
CO[C@@H]1CC[C@H]2[C@H]1OCCN2S(=O)(=O)C1CC1 | 2.6
CCc1ccc(NC(=O)N2C[C@H]3CC[C@@]4(N=C(C)N(C)C4=O)[C@H]3C2)cc1 | 11
COCC1CN(C(=O)c2cccn2C)Cc2cnn(C)c21 (stereo unspecified) | 7.43
COc1cc(C(=O)NCC2CCCO2)nc2c(C)cc(F)cc12 (stereo unspecified) | 1.79
COC(=O)c1sccc1S(=O)(=O)NCC1(O)CCOc2ccccc21 (stereo unspecified) | -10.9
CC(=O)N1CCn2c(COCc3csc(C)n3)cnc2C1C (stereo unspecified) | -12.5
CN(C)[C@@H]1CCN(c2ncccn2)[C@H]1Cc1ccccc1 | -9.29
Cn1cc(Br)c(C(=O)NCCn2cc(Br)cn2)n1 | -13.3
COC(=O)c1c(Cl)c(C)nc2onc(C)c12 | -0.895
O=C(O)c1cnc(N2CCCC2)nc1COc1ccccc1 | 0.924
COc1ccc(CNC(=O)c2nn(C)c3c2CS(=O)(=O)CC3)cc1OC | 8.09
CC(=O)N1CCOC(c2c(C(=O)NCCN(C)C)sc3ccccc23)C1 (stereo unspecified) | -1.19
CN(CCOc1ccc(F)cc1)S(=O)(=O)N1CCOCC1 | 7.71

Structure (SMILES) | cytotoxicity at 10 µM [%]
c1cnc(NCCCOC2CCOCC2)nc1 | -2.96
COCC(=O)Nc1nnc2n(Cc3cccc(OC)c3)[nH]c(C)c1-2 | -11.7
CCC(C)NC(=O)CS(=O)(=O)Cc1ccccc1Cl (stereo unspecified) | 3.79
CN(C)C(=O)CCCn1ccc(NCc2ccc(C#N)cc2)n1 | 1.92
CCCOc1cc(CNC(=O)Nc2ccc(C)cc2)ccn1 | 2.99
NC(=O)CN1CCc2c(Br)ccc(F)c2C1 | 0.892
CC(C)Oc1cccc(CN(C)C(=O)Nc2cccn(C)c2=O)c1 | -6.13
CN(C(=O)c1ccc(NC(=O)c2cc[nH]n2)cc1)C1CCCCC1 | -2.98
CN(C)c1ccc(C(=O)Nc2ccn(CC(N)=O)n2)cn1 | -5.75
O=C(CNC(=O)c1ccccc1I)NCc1ccccc1F | 1.16
O=c1[nH]nc(SCC2CCCO2)n1C1CC1 (stereo unspecified) | 0.0288
Cc1cc(N2CCc3c(ncn3C)C2)nc(N)n1 | -7.93
Cc1cnc(CN2CCN(C(C)c3nc(C)no3)CC2)cn1 (stereo unspecified) | 1.81
O=C(NCC(c1cccs1)N1CCOCC1)c1ccc(F)cc1Cl (stereo unspecified) | -2.27
CCOc1ccc(CC(=O)Nc2cnccc2SCCCO)cc1 | 7.94
Cc1cccc(-c2noc(CN3CCn4c(nnc4C4CC4)C3)n2)c1 | -9.03
COc1ccc2c(c1)C(=O)N(C)C1(CCN(CC=C(C)C)CC1)N2 | 3.31
N#Cc1cccnc1NCc1ccc(S(=O)(=O)NC2CC2)cc1 | 6.25
Cc1n[nH]c(C)c1NC(=O)c1cccc(OCC(F)(F)F)n1 | -6.83
O=C(CNc1cc(F)ccc1OC(F)F)NCC(F)(F)F | -2.79
CC(CNC(=O)c1c[nH]nn1)Oc1cccc(Br)c1 (stereo unspecified) | -10.3
CC(C)CN1C(=O)C2(CCCC2)NC12CCSCC2 | -135
O=C(c1ccc[nH]1)N(Cc1ccc(O)cc1)CC1CC1 | 8.43

Structure (SMILES) | cytotoxicity at 10 µM [%]
COCCCNC(=O)Cn1nnc(-c2cc3ccccc3o2)n1 | 6.43
COc1ccc(S(=O)(=O)C(C)C(=O)NCCOc2cccc(C)c2)cc1 (stereo unspecified) | -2.24
Cc1c(NC(=O)NC2CCCC2)cccc1C(=O)N1CCSCC1 | 11.8
CCc1nnsc1C(=O)N1CCN(CC(O)C(C)(C)C)CC1 (stereo unspecified) | 0.542
O=C(O)c1csc(S(=O)(=O)N2CCCc3cc(OC(F)F)ccc32)c1 | -9.69
CCOc1ccc(C(F)(F)F)cc1NC(=O)NCc1noc(C)n1 | -5.1
COCCN1CCN(c2ccc(CN(C)C)cn2)CC1 | -7.41
O=C(c1ccccc1O)N1CCN(C(=O)C2CCC2)CC1 | 2.42
c1ccc(CN2CCCC2)c(CNc2cncc3nnnn23)c1 | 0.351
CC(=O)Nc1ccc(C(=O)N2CCSCC2c2ccc(C)o2)cc1 (stereo unspecified) | 11.4
CCCNC(=O)C1CCCN(Cc2ccc(-n3cncn3)c(C)c2)C1 (stereo unspecified) | 8.28
OC(CN1CCOCC1)c1cc(Cl)ccc1Cl (stereo unspecified) | -1.57
COC(C)(C)CC(C)NC(=O)Nc1ccccn1 (stereo unspecified) | 8.19
CC1CCCN1C1CCN(C(=O)c2cccc(-c3ccoc3)c2)CC1 (stereo unspecified) | -9.63
CC(=O)N(C)c1nc(CN2CCOC(Cn3cccn3)C2)cs1 (stereo unspecified) | -12.8
CCc1nc2n(n1)CC(NCc1nc(C)ccc1O)CC2 (stereo unspecified) | -9.96
CS(=O)(=O)Cc1cccc(C(=O)NCC2Cc3ccccc3O2)c1 (stereo unspecified) | -16.5
COc1ccc2cc(CN(C)CCN3CCCCC3=O)c(=O)[nH]c2c1 | 0.363
CCC(C)NC(=O)c1coc(COc2cccc(F)c2)n1 (stereo unspecified) | -146
NS(=O)(=O)c1ccc(F)c(C(=O)NCCSc2ccccn2)c1 | -9.11
COCc1noc(Cn2ccc3ccccc3c2=O)n1 | 0.761
Cc1ccc(Oc2ncccc2CNC2CCOCC2)cn1 | -3.73
COc1cccc(CN2C[C@H]3CC[C@H]2C3)c1OCCN1CCOCC1 | 0.101

Structure (SMILES) | cytotoxicity at 10 µM [%]
CC(=O)Nc1ccsc1C(=O)Nc1cnc2n1CCCC2 | -4.58
CCN1CCN(C[C@@H]2CN(c3ncccc3C(F)(F)F)C[C@@H]2CO)CC1 | -4.47
Cc1ccc2nc(C(=O)N3CCNC(=O)C3c3cccc(F)c3)cn2c1 (stereo unspecified) | -5.66
Cc1cc(C)c2c(N3CCN(C(=O)N4CCOCC4)CC3)ncnc2n1 | -8.29
O=C(NCc1ccc(F)cc1F)C(c1cccnc1)N1CCOCC1 (stereo unspecified) | -4.89
CC(C)c1cc(-c2cnn(C)c2C2CC2)c(C#N)c(N)n1 | 28.5
Cc1cccc(CN2CCCC(O)(CNCc3cccc(F)c3)C2=O)c1 (stereo unspecified) | -12.1
COCC1CCCCN1C(=O)c1cc(Cn2ccc3ccccc32)[nH]n1 (stereo unspecified) | -3.54
CCc1ncc(C(=O)N2CCN(C(=O)COc3ccccc3)CC2)cn1 | -12.8
Cc1cccc2[nH]c(C3CCN(C(=O)c4c[nH]c(=O)[nH]c4=O)CC3)nc12 | 8.59
CS(=O)(=O)N1CCC(Oc2ccc(C(=O)NC3CCCC3)cc2Cl)CC1 | -1.02
CCCn1cc(C(=O)NCCc2ccc3c(c2)OCO3)c(C)n1 | 96.3
CC(=O)N1C[C@H](NS(=O)(=O)c2cccc(Cl)c2)[C@@H](C(C)C)C1 | 7.82
CCN1CCN(C(=O)c2cccc(CN3CCOCC3)c2)CC1 | 7.12
Cn1ccnc1C(=O)N1CCCC1c1ccc(C(=O)N2CCOCC2)s1 (stereo unspecified) | -155
N#Cc1c(C2CC2)cc(-c2ccc(O)cc2)nc1N | -4.72
CCc1nc(C)c([C@H]2CN(C)C[C@@H]2C(=O)Nc2ccc(OC)cc2)[nH]1 | -6.66
CCc1nc(C2CCCN2CC(=O)Nc2cc(C)no2)no1 (stereo unspecified) | -1.68
CCN1N=C(C(=O)N2CCCC(c3nc(C)c(C)s3)C2)CCC1=O (stereo unspecified) | 1.84
Cn1ccnc1COc1ccc(CN2CCC(C(N)=O)CC2)cc1 | -4.47
Cc1nc(C)n(CC2CN(c3ncccc3C#N)CCO2)n1 (stereo unspecified) | -10.1
CC(=O)NCCNC(=O)c1sc(-c2ccc(Cl)cc2)nc1C | -7.6
Cc1ccc(N2CCCN(C(=O)CCC3CCCO3)CC2)nn1 (stereo unspecified) | -16.3

Structure (SMILES) | cytotoxicity at 10 µM [%]
Cc1nc(C)n(CC2CCCN(Cc3cccnc3)C2)n1 (stereo unspecified) | -18.7
c1cc(-c2noc(CN3CCn4c(nnc4C4CC4)C3)n2)cs1 | -7.07
COc1ccc(NC(=O)NCc2ccnc(N(C)C)c2)cn1 | -8.6
Cc1cccc(CNC(=O)N(CCCO)C2CCc3ccccc32)n1 (stereo unspecified) | -10.5
CCOCC(O)CN1CCN(C(=O)C2CCC2)CC1 (stereo unspecified) | -11.8
O=C(Cc1c[nH]c2ccccc12)N1CCC(Nc2ccccc2)CC1 | -12.9
CCc1nc(CN2CCOC(Cn3nc(C)nc3C)C2)no1 (stereo unspecified) | -5.38
O=C(c1cnccn1)N1CCCC2(CCN(Cc3ccsc3)C2)C1 (stereo unspecified) | -2.27
O=C(Nc1cnccn1)[C@H]1COC[C@H]2CN(C3CCCC3)C[C@H]21 | -20.4
Cc1nc(CN2CCOCC23CCN(c2ccc(C#N)cc2)CC3)cs1 | -13.8
CN1CCOCC12CCN(c1ccc(C#N)cc1)CC2 | -4.23
COCCN1CCc2ccc(=O)n(Cc3csc(C)n3)c2CC1 | 4.68
Cc1csc(CCNCc2cnc3c(c2)c(C)nn3C)n1 | 5.76
CC(C)N(C)Cc1cn2c(n1)CN(Cc1ccsc1)CC2 | -16.1
CN(C)C(=O)NCc1cc2n(n1)CCCN(CC1[C@H]3CNC[C@@H]13)C2 (stereo partly specified) | -5.77
COC(=O)N1C[C@@H]2CC[C@H]1CN(Cc1cscn1)C2 | -9.25
COc1ccc(OC)c(C2c3c(n[nH]c3C)N=C3COC(=O)C32)c1 (stereo unspecified) | -11.3
C=c1occc1=C1NN=C2SC(C#N)C(N)=NN21 (stereo unspecified) | 0.331
Cc1oc(C(C)C)cc1C(=O)N1C[C@@H]2CC[C@H]1CN(C(=O)N(C)C)C2 | -119
